Reference: ChEMBL document CHEMBL3525985, “Regiospecificity and stereospecificity of human UDP-glucuronosyltransferases in the glucuronidation of estriol, 16-epiestriol, 17-epiestriol, and 13-epiestradiol” (Drug Metab Dispos, 2013)

Tests used:
[1] = target: T1, UDP-glucuronosyltransferase 1A10 (Homo sapiens, UniProt Q9HAW8); experiment: Drug level assessed as recombinant human C-terminal His-tagged UGT1A10-mediated compound formation from 200 uM estriol after 15 to 60 mins by […] analysis in presence of UDPGA; assay type: ADME; details: recombinant enzyme
T1 sequence (Q9HAW8 whole entry): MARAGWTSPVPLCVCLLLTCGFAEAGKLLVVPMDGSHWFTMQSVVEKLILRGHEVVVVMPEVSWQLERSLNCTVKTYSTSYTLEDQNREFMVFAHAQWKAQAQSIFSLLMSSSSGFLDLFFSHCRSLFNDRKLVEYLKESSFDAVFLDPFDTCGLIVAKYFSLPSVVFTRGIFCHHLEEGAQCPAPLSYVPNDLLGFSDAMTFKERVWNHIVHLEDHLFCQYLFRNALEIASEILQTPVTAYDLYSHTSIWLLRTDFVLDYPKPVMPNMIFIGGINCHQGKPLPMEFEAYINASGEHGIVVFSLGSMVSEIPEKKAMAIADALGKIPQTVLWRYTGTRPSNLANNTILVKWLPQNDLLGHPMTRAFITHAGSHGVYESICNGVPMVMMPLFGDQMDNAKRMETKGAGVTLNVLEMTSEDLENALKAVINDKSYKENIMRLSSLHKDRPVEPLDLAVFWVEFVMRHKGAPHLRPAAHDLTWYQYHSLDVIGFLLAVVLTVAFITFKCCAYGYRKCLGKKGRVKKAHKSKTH
How it was run: (§1)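 UGT-enriched insect cell membranes (5 or 50 µg) in 50 mM phosphate pH 7.4, 10 mM MgCl2, 5 mM UDPGA; substrate 200 µM in DMSO (10% final); 15–60 min at 37°C; stopped with perchloric acid, on ice, centrifuged; glucuronides resolved by HPLC. Triplicates, no-UDPGA controls; rates normalized to relative UGT expression; substrate consumption ≤10%.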

UGT2A2 (Homo sapiens) = experiment: Drug level assessed as recombinant human C-terminal His-tagged UGT2A2-mediated compound formation from at 200 uM 13-epiestradiol after 15 to 60 mins by HPLC analysis in presence of UDPGA; details: recombinant enzyme
[2] = target: T2, UDP-glucuronosyltransferase 2B7 (Homo sapiens, UniProt P16662); experiment: Drug level assessed as recombinant human C-terminal His-tagged UGT2B7-mediated compound formation from 200 uM 17-epiestriol after 15 to 60 mins by HPLC analysis in presence of UDPGA; assay type: ADME; details: recombinant enzyme; how it was run: as §1
T2 sequence (P16662 whole entry): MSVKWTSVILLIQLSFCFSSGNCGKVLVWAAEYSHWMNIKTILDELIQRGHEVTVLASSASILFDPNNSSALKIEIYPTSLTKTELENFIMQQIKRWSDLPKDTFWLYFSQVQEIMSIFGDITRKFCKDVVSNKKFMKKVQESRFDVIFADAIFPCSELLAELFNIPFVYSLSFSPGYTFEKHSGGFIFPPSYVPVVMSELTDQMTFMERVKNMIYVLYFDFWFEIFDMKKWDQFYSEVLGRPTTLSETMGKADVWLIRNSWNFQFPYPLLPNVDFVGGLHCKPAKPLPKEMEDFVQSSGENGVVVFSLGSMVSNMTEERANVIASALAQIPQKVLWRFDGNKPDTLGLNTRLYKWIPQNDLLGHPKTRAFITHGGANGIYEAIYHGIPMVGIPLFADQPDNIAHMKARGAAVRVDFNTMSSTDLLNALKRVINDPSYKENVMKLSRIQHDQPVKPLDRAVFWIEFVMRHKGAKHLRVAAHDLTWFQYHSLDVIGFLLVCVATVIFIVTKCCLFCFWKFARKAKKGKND

[3] = target: T2, UDP-glucuronosyltransferase 2B7; experiment: Drug level assessed as recombinant human C-terminal His-tagged UGT2B7-mediated compound formation from 4 mg 17-epiestriol after 5 hrs by NMR spectroscopic analysis in presence of UDPGA; assay type: ADME; details: recombinant enzyme
How it was run: (§2)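 Preparative biosynthesis: 4 mg 17-epiestriol or 8 mg 16-epiestriol with UGT2B7-enriched insect cell homogenate in 50 mM phosphate pH 7.4, 10 mM MgCl2, 50 mM UDPGA, 10% DMSO. Glucuronides fractionated by HPLC (0.1% HCOOH replacing phosphate, UV 280 nm), concentrated, lyophilized, then examined by NMR.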

[4] = target: T1, UDP-glucuronosyltransferase 1A10; experiment: Drug level assessed as recombinant human C-terminal His-tagged UGT1A10-mediated compound formation from 200 uM 16-epiestriol after 15 to 60 mins by […] analysis in presence of UDPGA; assay type: ADME; details: recombinant enzyme; how it was run: as §1
[5] = target: T2, UDP-glucuronosyltransferase 2B7; experiment: Drug level assessed as recombinant human C-terminal His-tagged UGT2B7-mediated compound formation from 8 mg 16-epiestriol after 5 hrs by NMR spectroscopic analysis in presence of UDPGA; assay type: ADME; details: recombinant enzyme; how it was run: as §2
[6] = system: [H][C@@]12CCc3cc(O)ccc3[C@@]1([H])CC[C@]1(C)[C@H](O)[C@H](O)C[C@@]21[H]; experiment: Drug metabolism assessed as human UGT1A10 F93G mutant-mediated 17-epiestriol-3-glucuronide formation after 15 to 60 mins by Michaelis-Menten equation analysis in presence of UDPGA; assay type: ADME
How it was run: (§3)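 UGT-enriched insect cell membranes (5 or 50 µg) were incubated with 0.2–300 µM aglycone in DMSO (10% final), 5 mM UDPGA, 10 mM MgCl2 and 50 mM phosphate pH 7.4 at 37°C. Reactions were stopped with perchloric acid and glucuronides measured by HPLC. Assays were in triplicate with substrate consumption ≤10%, rates normalized to relative UGT expression, and kinetics fitted to Michaelis-Menten.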

[7] = system: C[C@]12CC[C@@H]3c4ccc(O)cc4CC[C@H]3[C@@H]1C[C@@H](O)[C@@H]2O; experiment: Drug metabolism assessed as human UGT1A10 F93G mutant-mediated estriol-3-glucuronide formation after 15 to 60 mins by Michaelis-Menten equation analysis in presence of UDPGA; assay type: ADME; how it was run: as §3
[8] = system: C[C@]12CC[C@@H]3c4ccc(O)cc4CC[C@H]3[C@@H]1C[C@H](O)[C@@H]2O; experiment: Drug metabolism assessed as human UGT1A10 F93G mutant-mediated 16-epiestriol-3-glucuronide formation after 15 to 60 mins by Michaelis-Menten equation analysis in presence of UDPGA; assay type: ADME; how it was run: as §3
[9] = substrate: [H][C@@]12CCc3cc(O)ccc3[C@@]1([H])CC[C@]1(C)[C@H](O)[C@H](O)C[C@@]21[H]; experiment: Drug metabolism assessed as recombinant human C-terminal His-tagged UGT1A10-mediated 17-epiestriol-3-glucuronide formation after 15 to 60 mins by Michaelis-Menten equation analysis in presence of UDPGA; assay type: ADME; how it was run: as §3
[10] = substrate: C[C@]12CC[C@@H]3c4ccc(O)cc4CC[C@H]3[C@@H]1C[C@H](O)[C@@H]2O; experiment: Drug metabolism assessed as recombinant human C-terminal His-tagged UGT1A10-mediated 16-epiestriol-3-glucuronide formation after 15 to 60 mins by Michaelis-Menten equation analysis in presence of UDPGA; assay type: ADME
How it was run: (§4)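 For kinetics, the aglycone ranged from 0.2 to 300 μM in DMSO (10% final) with 5 mM UDPGA, 10 mM MgCl₂ and 50 mM phosphate pH 7.4. Enzyme was UGT-enriched insect cell membranes. Incubation was 15–60 min at 37°C, in triplicate, keeping substrate consumption ≤10%. Products were measured by HPLC and fitted to Michaelis-Menten. Rates were normalized to expression level.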

[11] = substrate: C[C@]12CC[C@@H]3c4ccc(O)cc4CC[C@H]3[C@@H]1C[C@@H](O)[C@@H]2O; experiment: Drug metabolism assessed as recombinant human C-terminal His-tagged UGT1A10-mediated estriol-3-glucuronide formation after 15 to 60 mins by Michaelis-Menten equation analysis in presence of UDPGA; assay type: ADME; how it was run: as §4
[12] = substrate: [H][C@@]12CCc3cc(O)ccc3[C@@]1([H])CC[C@]1(C)[C@H](O)[C@H](O)C[C@@]21[H]; experiment: Drug metabolism assessed as recombinant human C-terminal His-tagged UGT2B7-mediated 17-epiestriol-16-glucuronide formation after 15 to 60 mins by Michaelis-Menten equation analysis in presence of UDPGA; assay type: ADME; how it was run: as §3
[13] = substrate: C[C@]12CC[C@@H]3c4ccc(O)cc4CC[C@H]3[C@@H]1C[C@H](O)[C@@H]2O; experiment: Drug metabolism assessed as recombinant human C-terminal His-tagged UGT2B7-mediated 16-epiestriol-16-glucuronide formation after 15 to 60 mins by Michaelis-Menten equation analysis in presence of UDPGA; assay type: ADME; how it was run: as §4
[14] = substrate: C[C@]12CC[C@@H]3c4ccc(O)cc4CC[C@H]3[C@@H]1C[C@@H](O)[C@@H]2O; experiment: Drug metabolism assessed as recombinant human C-terminal His-tagged UGT2B7-mediated estriol-16-glucuronide formation after 15 to 60 mins by Michaelis-Menten equation analysis in presence of UDPGA; assay type: ADME
How it was run: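 Kinetics with His-tagged UGT-enriched insect-cell membranes (5 or 50 µg): aglycone 0.2–300 µM in 10% DMSO, 5 mM UDPGA, 10 mM MgCl₂, 50 mM phosphate pH 7.4, 15–60 min at 37°C. Substrate consumption kept at or below 10%. Glucuronides quantified by HPLC in triplicate, rates normalized to expression, and data fitted to Michaelis-Menten.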

C[C@]12CC[C@@H]3c4ccc(O[C@@H]5O[C@H](C(=O)O)[C@@H](O)[C@H](O)[C@H]5O)cc4CC[C@H]3[C@@H]1C[C@@H](O)[C@@H]2O
Drug metabolism [1]: metabolite_detected

C[C@]12CC[C@@H]3c4ccc(O)cc4CC[C@H]3[C@@H]1C[C@@H](O)[C@@H]2O[C@@H]1O[C@H](C(=O)O)[C@@H](O)[C@H](O)[C@H]1O
Drug metabolism [1]: metabolite_detected

C[C@]12CC[C@@H]3c4ccc(O)cc4CC[C@H]3[C@@H]1C[C@@H](O[C@@H]1O[C@H](C(=O)O)[C@@H](O)[C@H](O)[C@H]1O)[C@@H]2O
Drug metabolism [1]: metabolite_detected

C[C@@]12CC[C@@H]3c4ccc(O)cc4CC[C@H]3[C@@H]1CC[C@@H]2O[C@@H]1O[C@H](C(=O)O)[C@@H](O)[C@H](O)[C@H]1O
Drug metabolism (UGT2A2 (Homo sapiens)): metabolite_detected

C[C@]12CC[C@@H]3c4ccc(O)cc4CC[C@H]3[C@@H]1C[C@@H](O[C@@H]1O[C@H](C(=O)O)[C@@H](O)[C@H](O)[C@H]1O)[C@H]2O
Drug metabolism [2]: metabolite_not_detected

C[C@]12CC[C@@H]3c4ccc(O[C@@H]5O[C@H](C(=O)O)[C@@H](O)[C@H](O)[C@H]5O)cc4CC[C@H]3[C@@H]1C[C@@H](O)[C@H]2O
Drug metabolism [2]: metabolite_detected

C[C@]12CC[C@@H]3c4ccc(O)cc4CC[C@H]3[C@@H]1C[C@@H](O)[C@H]2O[C@@H]1O[C@H](C(=O)O)[C@@H](O)[C@H](O)[C@H]1O
Drug metabolism [2]: metabolite_detected
Drug metabolism [3]: metabolite_detected

C[C@]12CC[C@@H]3c4ccc(O[C@@H]5O[C@H](C(=O)O)[C@@H](O)[C@H](O)[C@H]5O)cc4CC[C@H]3[C@@H]1C[C@H](O)[C@@H]2O
Drug metabolism [4]: metabolite_detected

C[C@]12CC[C@@H]3c4ccc(O)cc4CC[C@H]3[C@@H]1C[C@H](O[C@@H]1O[C@H](C(=O)O)[C@@H](O)[C@H](O)[C@H]1O)[C@@H]2O
Drug metabolism [5]: metabolite_detected
Drug metabolism [4]: metabolite_detected

C[C@]12CC[C@@H]3c4ccc(O)cc4CC[C@H]3[C@@H]1C[C@H](O)[C@@H]2O[C@@H]1O[C@H](C(=O)O)[C@@H](O)[C@H](O)[C@H]1O
Drug metabolism [5]: metabolite_detected
Drug metabolism [4]: metabolite_detected

UDP-glucuronosyltransferase 1A10 (Homo sapiens; F93G)
Km [6]: 51.1 µM
Vmax [6]: 0.00571 µmol/min/mg
Km [7]: 230 µM
Vmax [7]: 0.00754 µmol/min/mg
Km [8]: 186 µM
Vmax [8]: 0.00225 µmol/min/mg

B1: UDP-glucuronosyltransferase 1A10 (Homo sapiens) (protein)
chain: T1 sequence (Q9HAW8 whole entry)
Km [9]: 337 µM
Vmax [9]: 0.000958 µmol/min/mg
Km [10]: 59.8 µM
Vmax [10]: 0.0077 µmol/min/mg
Km [11]: 68.4 µM
Vmax [11]: 0.0012 µmol/min/mg

B2: UDP-glucuronosyltransferase 2B7 (Homo sapiens) (protein)
chain: T2 sequence (P16662 whole entry)
Km [12]: 0.6 µM
Vmax [12]: 0.00082 µmol/min/mg
Km [13]: 38.4 µM
Vmax [13]: 0.00387 µmol/min/mg
Km [14]: 10.3 µM
Vmax [14]: 0.00151 µmol/min/mg
